Source: PubChem BioAssay
Only some compounds are listed: those with a hit (about 5.2% of all), similar ones and a draw of the others.
ZTA DNA inh: counter-screen for EBNA-1 inhibitors: inhibitors of Epstein-Barr virus ZTA | ZTA-DNA binding, fluorescence polarization | 320,000 tested, 0.15% active | inhibition, % at 11 µM | P03206 | AID 2234; in the data active = inhibition above about 33%
Target sequence (P03206 whole entry, looked up): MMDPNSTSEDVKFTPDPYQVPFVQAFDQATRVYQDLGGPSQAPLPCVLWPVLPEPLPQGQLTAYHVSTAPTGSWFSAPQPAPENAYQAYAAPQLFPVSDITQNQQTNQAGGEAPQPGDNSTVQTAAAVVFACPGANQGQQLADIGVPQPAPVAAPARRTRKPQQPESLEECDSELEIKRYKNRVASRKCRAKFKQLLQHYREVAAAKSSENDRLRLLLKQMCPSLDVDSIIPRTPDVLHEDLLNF
EBNA-1 inhibitor: EBNA-1 DNA-binding inhibitors, primary screen, biochemical, fluorescence polarization; 300,000 tested, 0.34% active; inhibition, % at 14.8 µM; AID 1950, 2009; in the data active = inhibition above about 28%
NS3 helicase inh: inhibitors of HCV NS3 helicase, primary screen, biochemical, Cy5 molecular beacon fluorescence; inhibition, % at 10.9 µM; 290,000 tested, 0.56% active; NS3 helicase DNA unwinding;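 active = inhibition above the mean of all tested compounds plus 3 SD, set per campaign, cut at about 35% in these data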;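 note: 0% = DMSO wells and 100% = thioflavine S control wells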
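System: Hepatitis C virus NS3 helicase domain fragment enzyme | Reagent: Annealed dual-labelled DNA beacon duplex, ATP-started | Compound dosing: 10.9 µM single point, 0.8% DMSO | Incubation: 1 h reaction at 25 °C, ATP-initiated | Technique: Cy5 fluorescence | Evaluation: Percent inhibition from t60/t0 fluorescence ratio | Benchmarks: Low DMSO, high thioflavine S at 110 µM | Replication: Singlicate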
ALR H2O2 inh: inhibitors of human ALR sulfhydryl oxidase, primary screen, biochemical, H2O2 detection, HRP-luminol luminescence, single point; FAD-linked sulfhydryl oxidase ALR (Homo sapiens), P55789; purified ALR, DTT oxidation; inhibition, % (no concentration beside the values); 290,000 tested, 3.8% active;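 active = mean replicate inhibition above about 79%, with every replicate also reaching it, limit read from the data; inconclusive = only one of the two criteria met; inactive = mean below limit and not every replicate reaching it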
Target sequence (P55789 whole entry, looked up): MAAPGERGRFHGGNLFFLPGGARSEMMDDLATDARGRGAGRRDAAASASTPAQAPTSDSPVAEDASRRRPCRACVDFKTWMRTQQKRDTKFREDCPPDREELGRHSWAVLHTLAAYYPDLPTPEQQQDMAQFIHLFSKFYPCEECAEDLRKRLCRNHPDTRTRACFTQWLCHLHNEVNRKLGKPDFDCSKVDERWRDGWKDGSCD
core dimer inh: inhibitors of HCV core protein dimerization, primary screen, biochemical, TR-FRET, high-throughput; inhibition, % at 5 µM; TR-FRET GST/Flag-core106 dimerization, 1536-well; AID 1899, 2009; 300,000 tested, 0.33% active;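 active = inhibition above the mean of all tested compounds plus 3 SD, set per screening campaign, cut at about 45% in these data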
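Test system: GST/Flag-tagged HCV core106 proteins; Medium: KF-containing HEPES buffer, pH 7.45, DTT, CHAPS, BSA; Times: compound-protein-antibody incubation 4 h at 22.5 °C; Detection: TR-FRET 671 and 617 nm emission; Benchmarks: wells lacking GST-core106 and wells with excess unlabelled core106.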
PfM18AAP inh-1: PfM18AAP inhibitors, malaria aminopeptidase, primary screen, biochemical, QFRET, recombinant enzyme | inhibition, % at 7.35 µM | H-Glu-NHMec fluorogenic cleavage | M18 aspartyl aminopeptidase (Plasmodium falciparum 3D7) | 290,000 tested, 1.2% active | AID 1822, 2009;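 active = inhibition above the campaign mean inhibition over all tested compounds plus 3 SD, cut at about 28% in these data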;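 note: 0% = plate median of test compound wells and 100% = 2 mM ZnCl2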
PfM18AAP inh-2: PfM18AAP inhibitors, malaria aminopeptidase, confirmation, biochemical, QFRET, recombinant enzyme, triplicate; inhibition, % at 7.35 µM; 2,400 tested, 28% active; H-Glu-NHMec fluorogenic cleavage; shares compounds with PfM18AAP inh-1; AID 2170, 2009;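 active = mean inhibition over replicate wells above the hit cutoff set for the earlier primary screen, cut at about 29% in these data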;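 note: 0% = median of test compound wells and 100% = 2 mM ZnCl2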
CTSL1 confirm: cathepsin L1 inhibitors, retest, confirmation, counter-screen for PFM18AAP inhibitor project, biochemical, QFRET, triplicate | shares compounds with PfM18AAP inh-1 | purified cathepsin L1, Z-Leu-Arg-MCA fluorescence | inhibition, % at 5.96 µM | 2,400 tested, under 10 active;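 active = average inhibition across replicates above the hit cutoff set in the earlier primary screen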;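 note: 0% = median of test compound wells and 100% = Z-Phe-Ala-diazomethylketone 1 µM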
* hit, by the source's call.

Results for CN(CC(=O)Nc1ccc(Cl)cc1F)C1=NS(=O)(=O)c2ccccc21 ?
ALR H2O2 inh: 0

What do the screens show for `O=C(NCCCN1CCOCC1)c1sc2cc(Cl)ccc2c1Cl`?
ZTA DNA inh: 2; EBNA-1 inhibitor: 0; NS3 helicase inh: -3; ALR H2O2 inh: -2; core dimer inh: 0; PfM18AAP inh-1: 6

How did Cc1cccc(C)c1NCc1n[nH]c(=S)n1-c1ccccc1 do in these assays?
ZTA DNA inh: -1; EBNA-1 inhibitor: 4; NS3 helicase inh: -5; ALR H2O2 inh: 19; core dimer inh: 12; PfM18AAP inh-1: 15

Results for Cc1cccc(/C=C/C(=O)c2cc(Br)ccc(=O)c2O)c1 ?
ZTA DNA inh: 10; EBNA-1 inhibitor: 10; NS3 helicase inh: 23; ALR H2O2 inh: 98*; core dimer inh: 3; PfM18AAP inh-1: 49*; PfM18AAP inh-2: -21; CTSL1 confirm: 4

What do the screens show for `Cn1ncc2c(NNC(=O)c3ccc(Cl)cc3Cl)ncnc21`?
ZTA DNA inh: 3; EBNA-1 inhibitor: 2; NS3 helicase inh: -5; ALR H2O2 inh: 3; core dimer inh: -5; PfM18AAP inh-1: 41*; PfM18AAP inh-2: -2; CTSL1 confirm: 0

Results for O=C(CSc1nnc(-c2ccccc2)o1)Nn1cnnc1 ?
ZTA DNA inh: 7; EBNA-1 inhibitor: 5; NS3 helicase inh: -3; ALR H2O2 inh: -4; core dimer inh: -2; PfM18AAP inh-1: 72*; PfM18AAP inh-2: 73*; CTSL1 confirm: 1

What do the screens show for `COC(=O)c1ccccc1NC(=O)c1sc(=S)n(C)c1N`?
ZTA DNA inh: -3; EBNA-1 inhibitor: 3; NS3 helicase inh: 16; ALR H2O2 inh: 42; core dimer inh: 1; PfM18AAP inh-1: 9

How did Cc1nnc(SCc2cc(=O)[nH]c(=S)[nH]2)s1 do in these assays?
ZTA DNA inh: 7; EBNA-1 inhibitor: 4; NS3 helicase inh: 7; ALR H2O2 inh: 5; core dimer inh: 3; PfM18AAP inh-1: 47*; PfM18AAP inh-2: 16; CTSL1 confirm: 1

Results for S=c1nc(Cc2ccccc2)[nH]c2ccccc12 ?
ZTA DNA inh: -1; EBNA-1 inhibitor: -10; NS3 helicase inh: -4; core dimer inh: 38; PfM18AAP inh-1: -6

Results for Nc1c(C(=O)c2ccc(Cl)cc2)sc2nsc(SCCN3CCOCC3)c12 ?
ZTA DNA inh: 7; EBNA-1 inhibitor: -2; NS3 helicase inh: -6; ALR H2O2 inh: 22; core dimer inh: -8; PfM18AAP inh-1: 34*; PfM18AAP inh-2: -28; CTSL1 confirm: 5

What do the screens show for `N#C/C(=C\c1ccc(O)c(O)c1)C(=O)Nc1cccc2ncccc12`?
ZTA DNA inh: 8; EBNA-1 inhibitor: -6; NS3 helicase inh: 9; ALR H2O2 inh: 99*; core dimer inh: 65*; PfM18AAP inh-1: 63*; PfM18AAP inh-2: 30*; CTSL1 confirm: 3

How did CNC(=O)N(O)C1N(C)C(=O)N(CC(=O)OC)C1(C)C (centres undefined) do in these assays?
ZTA DNA inh: 0; EBNA-1 inhibitor: -2; NS3 helicase inh: 5; ALR H2O2 inh: -5; core dimer inh: 4; PfM18AAP inh-1: 37*; PfM18AAP inh-2: -23; CTSL1 confirm: 1

Results for COc1cc([N+](=O)[O-])ccc1NC(=S)Nn1cnnc1 ?
ZTA DNA inh: -1; EBNA-1 inhibitor: -2; NS3 helicase inh: 2; ALR H2O2 inh: 31; core dimer inh: 2; PfM18AAP inh-1: 84*; PfM18AAP inh-2: 71*; CTSL1 confirm: 4

How did O=C(CCN1C(=O)[C@@H]2Cc3ccccc3CN2C1=O)NCc1ccccc1Cl do in these assays?
ZTA DNA inh: -3; EBNA-1 inhibitor: 9; NS3 helicase inh: -13; ALR H2O2 inh: 1; core dimer inh: 0; PfM18AAP inh-1: 3
